Test results: the EternaBench riboswitch data

Tested on: MS2 coat protein
Assay: apparent Kd, MS2 coat protein; higher = weaker binding; RNA-MaP array; theophylline 2 mM where present
Summary of the method: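 The apparent Kd is reported as the median of filtered per-cluster binding-curve fits. To get these curves, designs transcribed by stalled E. coli RNA polymerase on Illumina sequencing-chip clusters were titrated with SNAP-549-labelled MS2 coat protein from 0.7 or 1.5 nM, doubling to 3 µM. Titrations were run without and then with constant ligand in 100 mM Tris-HCl pH 7.5, 80 mM KCl, 4 mM MgCl2, BSA, DTT, yeast tRNA and Tween-20, and green signal was normalised to red-channel RNA signal and control-cluster median Fmax.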

[1] = designed as: OFF switch for theophylline, no ligand
[2] = ligand present: theophylline, designed as: OFF switch for theophylline
[3] = designed as: ON switch for theophylline, no ligand
[4] = ligand present: theophylline, designed as: ON switch for theophylline

Row | Sequence | apparent Kd [1] [nM] | apparent Kd [2] [nM] | apparent Kd [3] [nM] | apparent Kd [4] [nM]
1 | ACGUCCAGGUUAAUCGUGGACAUGGUCGAUACCAGUAUUUUAAUCUACCCUUGGCAGCGACAUGAGGAUCACCCAUGUGCGAUGA | 12.5 | 23.4 |  | 
2 | AUCGUACCUGGUGAUACCAGCAAUUGCUCGUGACAUGAGGAUCACCCAUGUGGCCAGUGAUGCCCUUGGCAGCAUGGUCGGUGCA |  |  | 164 | 89.3
3 | AUGCACCUCGUCCAGGCAAUCUUUAGUGAUACCAGCUAACUCCUUGGCCCUUGGCAGCACAUGAGGAUCACCCAUGUGCGACAUC | 11.9 | 14 |  | 
4 | UGUAUGUGAUUUGAUACCAGAUCAGCUGGUUAUACAUGAGGAUCACCCAUGUUACUUUGGGUCCCUUGGCAGCAAAUCGCAUACU |  |  | 487 | 28.4
5 | UCGCUCGCCGGAAGGCGAGCGAGUUGCGAUACCAGCCCGGAAACGGGCCCUUGGCAGCGCACAUGAGGAUCACCCAUGUCAUGUU | 19.4 | 26.2 |  | 
6 | UACAGUACAACAGAUACCAGACAGUACUCUAGAUUGCAACAUGAGGAUCACCCAUGUAUAGUCCCUUGGCAGCUGUAAUGGGUGA |  |  | 180 | 441
7 | CGACUACAGCGUGAUACCAGUGACAGAUACCAGUCUAGACAUGAGGAUCACCCAUGUACGCGCCCUUGGCAGCACACUAGAUCGA |  |  | 89.4 | 49.9
8 | ACGUCUCGUUUACUCGUGGGUUAGCUCGAUACCAGUAUUCAAACUUACCCUUGGCAGCGACAUGAGGAUCACCCAUGUGCGAAGA | 16.4 | 54.9 |  | 
9 | GAUAGUUGAAGGGAUACCAGCCUGGACAUGAGGAUCACCCAUGUAGCAUGUUUGAAACUGGGCCCUUGGCAGCCCAUAUUGUGUA |  |  | 22.4 | 14.4
10 | ACGAACUGUAGUGAUACCAGACGUACAUGAGGAUCACCCAUGUUGUAAACAUGGUGAAUAGUCCCUUGGCAGCACAGUUAGUUCG | 182 | 738 |  | 
11 | CCUCAUGUGGUGCUGCACAUGAGAGGUGAUACCAGCAUCGAAAGAUGCCCUUGGCAGCACCAACAUGAGGAUCACCCAUGUAAUA |  |  | 57.4 | 135
12 | UUAAAUGUGACGGAUACCAGCGUGUUGUAGAACAUGAGGAUCACCCAUGUAGUGAUCAUGCGCCCUUGGCAGCUGGUAUGUUUGA |  |  | 379 | 607
13 | CGCUACGUAACUGAUACCAGUGUACUGACAUGAGGAUCACCCAUGUUGGGUUUUGUUGUACACCCUUGGCAGCAGAAUCGUAGCG | 70.3 | 95.3 |  | 
14 | CGAGUCCGCUGAUGGGCUAAGUCAGGUGAUACCAGCCACUCCCGCGGCCCUUGGCAGCACAUGAGGAUCACCCAUGUAGGGCUUG | 19.6 | 338 |  | 
15 | UCCUUAGAUACUGAUACCAGACUACAGUAAACAUGAGGAUCACCCAUGUUUGAUCACUAAGUCCCUUGGCAGCAGGUACAUGGGA |  |  | 11.3 | 9.08
16 | UGUAACAUGAGGAUCACCCAUGUAAGUGAUACCAGAUAAGUAGUAGUCCCUUGGCAGCAUAUUGGGCAAGUGUAUAGUCUAUACG |  |  | 49.8 | 53.5
17 | AUAUUAAAGAGUGAUACCAGACUACAUGAGGAUCACCCAUGUUACAUUUAAAUAUCAUUUGUCCCUUGGCAGCACAUUAAGUACA | 17.4 | 13.3 |  | 
18 | UGACAUUGCUCAGAUACCAGACAUGAGGAUCACCCAUGUGCCAACGUACAAAUAAUAAAUGUCCCUUGGCAGCUGAGCAAUGUCU | 11.4 | 35 |  | 
19 | UGUAUGUGAUCUGAUACCAGUCCCUUGGCAGCAACAUGAGGAUCACCCAUGUAGAUACCAGACCCUUGGCAGCAGAUCGCAUACU |  |  | 9.06 | 8.27
20 | GGUGGCUGGACUGAUACCAGCCACCACCGAUAGACCACAUGAGGAUCACCCAUGUUGGGUGGCCCUUGGCAGCAGUCUAGCUGCC |  |  | 561 | 1240
21 | AUGUCGUUGAAUAUAGCGGCUUGGUGUGAUACCAGAAUGAUCUAAUUCCCUUGGCAGCAUUACAUGAGGAUCACCCAUGUUCAGG |  |  | 24 | 23.9
22 | AUUAAUUGUCGUGAUACCAGACAUACAUGAGGAUCACCCAUGUUAAGUAACAUUUUUUAUGUCCCUUGGCAGCACUUUUUAAUUA |  |  | 19.4 | 11.5
23 | AUAAGUACGUCAGAUACCAGACAGCCAGACUUACAUGAGGAUCACCCAUGUGGAUGGACGGUCCCUUGGCAGCUGGCCGCAAAAG |  |  | 213 | 14.2
24 | AUCGUACCUGAGGAUACCAGCAUGUGAUCAUAACAUGAGGAUCACCCAUGUAAUCAGUGAUGCCCUUGGCAGCUUAGUCGAUACA |  |  | 75.5 | 45.2
25 | UUAUUUAUAAUGGAUACCAGUCGUAUGGCCCGGCAUCCUGACAUGAGGAUCACCCAUGUCGACCCUUGGCAGCUGUUAUGGGUUU | 13.5 | 20 |  | 
26 | ACGUCCCGUUUACUCGUGGGUUAGGUCGAUACCAGUAUUCAAACUUACCCUUGGCAGCGACAUGAGGAUCACCCAUGUGCGAAGA | 17.6 | 99.5 |  | 
